The text below walks through data of ChEMBL document CHEMBL1144077, “Cytotoxic lignans of Justicia ciliata” (J Nat Prod, 1999).

Molecules are shown by their SMILES. Values after ≈ are worked out from the molar mass of the structure shown. Active and inactive are the calls of the source. The calls are words filed in the database; no cut-off is given here. Starred links: 1 amine or outer side, 2 acyl side, 3 side chain; linkers in the order of their positions; H or OH if unused. Positions of bridges follow the written chain, without caps; N, C: chain ends. Non-standard residues stand in square brackets, D forms with d. Residues, ends and D or L forms follow the SMILES beside them. Chains are numbered I, II in the order given. Actinocin(1to9) = Cc1c2oc3c(C)ccc(C(=O)[*:2])c3nc-2c(C(=O)[*:1])c(N)c1=O; NMeV = CN[C@H](C(=O)O)C(C)C; Sar = CNCC(=O)O Bounds are passed on as bounds.

The subject of data set [1] is T-24. In words: Cytotoxicity against human T24 cells after 6 days by MTT assay. The format is functional. The conditions noted are these: for EC50: T-24, 144 h, read-out: ED50 (the source's name). In short, it runs like this:
(§1)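 Human lines kept in DMEM with 10% FBS, 2 mM glutamine, penicillin/streptomycin. 1-3 × 10^3 cells/100 µL seeded, 6 h attachment, then medium replaced with fresh medium (plus 10 mM HEPES pH 7.3) holding a range of drug concentrations. Exposure 6 days, 37 °C, CO2. MTT (1 mg/mL stock, 10 µL) for 4 h, DMSO solubilization, absorbance 550 nm. ED50 in µg/mL.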

For data set [2], the system named is Ca-Ski. As to the kind of experiment: Cytotoxicity against human CaSki cells after 6 days by MTT assay. The format is functional. Conditions: for EC50: 144 h, read-out: ED50 (the source's name). In short, it runs like this: as §1
Background: Formazan colour is commonly taken as a measure of viable cells.

For data set [3], the system named is SiHa. As to the kind of experiment: Cytotoxicity against human SiHa cells after 6 days by MTT assay. The format is functional. Conditions: for EC50: Homo sapiens, SiHa, 144 h, read-out: ED50 (the source's name). In short, it runs like this:
as §1

Data set [4] concerns HT-3. In words: Cytotoxicity against human HT-3 cells after 6 days by MTT assay. The format is functional. The conditions noted are these: for EC50: Homo sapiens, HT-3, 144 h, read-out: ED50 (the source's name). The method, boiled down:
as §1

Data set [5] can be described thus: (§2) Cytotoxicity against human PLC/PRF/5 cells after 6 days by MTT assay. The format is functional. Conditions: PLC-PRF-5, 144 h, read-out: ED50 (the source's name). The method, boiled down: as §1
Data set [6] in a line: Cytotoxicity against mouse NIH/3T3-212 cells after 6 days by MTT assay. The conditions noted are these: for CC50 at 144 h: NIH/3T3-212 cells, read-out: ED50; for Activity: 144 h. The format is cell-based. The method, boiled down:
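212 cells (NIH/3T3 carrying inducible Ha-ras) kept in alpha-MEM with 10% calf serum and antibiotics. 1-3 × 10^3 cells/100 µL seeded, 6 h attachment, then fresh HEPES-supplemented (10 mM, pH 7.3) medium with graded drug concentrations for 6 days at 37 °C. MTT 4 h, DMSO dissolution, read at 550 nm. ED50 in µg/mL.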

Data set [7] concerns PLC-PRF-5. The data set is described as §2. The format is functional. The method, boiled down:
as §1

Regarding `COc1cc2c(OC)c3c(c(-c4ccc5c(c4)OCO5)c2cc1OC)C(=O)OC3` [JUSTICIDIN A], the EC50 in data set [1] amounted to 0.002 µg/mL (≈ 0.00507 µM); in data set [2] it was 0.003 µg/mL (≈ 0.00761 µM); in data set [3], 0.0074 µg/mL (≈ 0.0188 µM); in data set [4], 0.0018 µg/mL (≈ 0.00456 µM); in data set [5], 0.0022 µg/mL (≈ 0.00558 µM). In data set [6], the CC50 at 144 h stood at 0.0227 µg/mL (≈ 0.0576 µM).
On to `COc1ccc(-c2c3c(c(O)c4cc5c(cc24)OCO5)COC3=O)cc1OC`, for which the result in data set [1], in data set [2], in data set [3], in data set [4] and in data set [7] was inactive. Besides, the Activity result in data set [6] is on record as “Not Active”.
Consider `COc1c2c(c(-c3ccc4c(c3)OCO4)c3cc4c(cc13)OCO4)C(=O)OC2` [TAIWANIN E METHYL ETHER], for which the EC50 was 5 µg/mL (≈ 13.2 µM) in data set [1]; greater than 8 µg/mL in data set [2]; 6.1 µg/mL (≈ 16.1 µM) in data set [3]; 2.6 µg/mL (≈ 6.87 µM) in data set [4]; 6.8 µg/mL (≈ 18 µM) in data set [5]. Also, the CC50 at 144 h in data set [6] is greater than 8 µg/mL.
As for `COC(=O)C(Cc1ccc2c(c1)OCO2)C(Cc1ccc2c(c1)OCO2)C(=O)OC` (stereo not drawn), the outcome in data set [1], in data set [2], in data set [3], in data set [4] and in data set [7] was inactive. In data set [6], the Activity entry is listed as “Not Active”.
In the case of `COc1ccc(-c2c3c(c(OC)c4cc(OC)c(OC)cc24)COC3=O)cc1OC` [CILINAPHTHALIDE B], the result in data set [1], in data set [2], in data set [3], in data set [4] and in data set [7] was inactive. The Activity entry in data set [6] is “Not Active”.
For `COc1cc2c(OC)c3c(c(-c4ccc5c(c4)OCO5)c2cc1OC)COC3=O` [NEOJUSTICIN B], the outcome in data set [1], in data set [2], in data set [3], in data set [4] and in data set [7] was inactive. The Activity result in data set [6] is “Not Active”.
As for `COc1ccc(-c2c3c(c(OC)c4cc5c(cc24)OCO5)COC3=O)cc1OC` [CHINENSINAPHTHOL METHYL ETHER], the outcome in data set [1], in data set [2], in data set [3], in data set [4] and in data set [7] was inactive. Further, in data set [6], the Activity result is reported as “Not Active”.
Turning to `COc1cc(-c2c3c(c(OC)c4cc(OC)c(OC)cc24)COC3=O)ccc1O` [CILINAPHTHALIDE A], the EC50 came out at 1.3 µg/mL (≈ 3.28 µM) in data set [1]; 3 µg/mL (≈ 7.57 µM) in data set [2]; 6.4 µg/mL (≈ 16.1 µM) in data set [3]; 0.3 µg/mL (≈ 0.757 µM) in data set [4]; 12 µg/mL (≈ 30.3 µM) in data set [5]. Further, the CC50 at 144 h in data set [6] is greater than 8 µg/mL.
In the case of `Cc1c2oc3c(C)ccc(C(=O)N[C@@H]4C(=O)N[C@H](C(C)C)C(=O)N5CCC[C@H]5C(=O)N(C)CC(=O)N(C)[C@@H](C(C)C)C(=O)O[C@@H]4C)c3nc-2c(C(=O)N[C@@H]2C(=O)N[C@H](C(C)C)C(=O)N3CCC[C@H]3C(=O)N(C)CC(=O)N(C)[C@@H](C(C)C)C(=O)O[C@@H]2C)c(N)c1=O` [DACTINOMYCIN] (I: T[dV]P[Sar][NMeV] / II: T[dV]P[Sar][NMeV]; ester I:1-I:C, II:1-II:C; linker I:N-II:N via Actinocin(1to9)), the EC50 in data set [1] stood at 0.0015 µg/mL (≈ 0.00119 µM); in data set [2] it was 0.0019 µg/mL (≈ 0.00151 µM); in data set [5], 0.0014 µg/mL (≈ 0.00112 µM). The ED50 in data set [3] is 8.1 ×10⁻⁴ ug/ml; in data set [4], 5.6 ×10⁻⁴ ug/ml.
